Measured values: PMC2919362 (Chemical biology & drug design, 2010)
Where no end group is shown, it is not given here. The star is where a group is joined. 5FAM = O=C1OC2(c3ccc(O)cc3Oc3cc(O)ccc32)c2ccc(C(=O)*)cc21; Farnesyl = CC(C)=CCC/C(C)=C/CC/C(C)=C/C*

Assays:
PC-12 cells [1] = experiment: Flow cytometry of peptide uptake in PC-12 cells; format: cell-based, rat; settings: 1 μM, 2 h, 37°C, trypsinized 15 min, triplicate (Figure 6)
D1TNC1 astrocytes [2] = experiment: Flow cytometry of peptide uptake in D1TNC1 astrocytes; format: cell-based, rat; settings: 1 μM, 2 h, 37°C, trypsinized 15 min, triplicate (Figure 6)
NIH/3T3 fibroblast cells = experiment: CLSM of peptide uptake in live NIH/3T3 fibroblasts; format: cell-based, Swiss mouse; settings: 1 μM, 2 h, live cells (Figure 4B)
Procedure, shortened: (§1)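 Live-cell confocal imaging. Cells were seeded at 7.8 × 10^3 cells/cm2 and grown to about 50% confluency (about 24 h), then washed twice with PBS. Peptide (5-Fam labelled) was incubated in serum-free DMEM at 37°C, 5.0% CO2. Nuclei were stained with Hoechst 34580 (1 μg/mL final, last 20 min) and membranes with WGA–Alexa Fluor 594 (5 μg/mL final, last 10 min). Cells were then washed twice and imaged with a 60X objective; emission was read at 520/450/620 nm.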

D1TNC1 astrocytes [3] = experiment: CLSM of peptide uptake in live D1TNC1 astrocytes; format: cell-based, rat; settings: 1 μM, 2 h, live cells (Figure 4C)
Procedure, shortened: as §1

COS-1 cells = experiment: CLSM of peptide uptake in live COS-1 cells; format: cell-based, African green monkey; settings: 1 μM, 2 h, live cells (Figure 4A)
Procedure, shortened: as §1

PC-12 cells [4] = experiment: CLSM of peptide uptake in PC-12 differentiated neurons; format: cell-based, rat; settings: 1 μM, 2 h, live cells (Figure 4D)
Procedure, shortened: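 Neuronal differentiation and imaging. PC-12 cells were seeded at 3.9 × 10^3 cells/cm2 on poly-lysine plates and grown for 24 h. They were serum-starved for 24 h in F12K + 1% HS, then differentiated with 100 ng/mL β-NGF in the same medium for 6–8 days, refreshed every 2 days. Labelled peptide was incubated in F12K + 1% HS at 37°C, 5.0% CO2, with Hoechst 34580 and WGA–Alexa Fluor 594 counterstains. Live cells were imaged by confocal microscopy (60X).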

Substance	entry into PC12 cells compared with HeLa cells (flow cytometry) (PC-12 cells [1])	entry into astrocytes compared with HeLa cells (flow cytometry) (D1TNC1 astrocytes [2])	uptake in NIH/3T3 fibroblast cells (CLSM) (NIH/3T3 fibroblast cells)	uptake in D1TNC1 astrocytes (CLSM) (D1TNC1 astrocytes [3])	uptake in COS-1 cells (CLSM) (COS-1 cells)	uptake in PC-12 cells (CLSM) (PC-12 cells [4])
5-Fam-KKSRRC(S-decyl)VLS [5b]	efficiency comparable to that observed with HeLa cells	efficiency comparable to that observed with HeLa cells	–	–	–	–
5FAM-KKSRRC(Farnesyl)VLS [4b]	–	–	moderate uptake	significant uptake	moderate uptake	significant uptake
